As usually defined, the IC50 is the concentration that inhibits the measured activity by half. A high value points to weaker potency in that assay. Broadly, the inhibition is how much of the control response was suppressed. A low value points to a response near the control.

A short description of assay [1]: Inhibition of botulinum neurotoxin serotype A light chain metalloprotease. Details: species or system Clostridium botulinum. The method, boiled down:
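Metalloprotease activity of the BoNT/A light chain was measured by a method described in earlier work. IC50 was derived from concentration-versus-inhibition plots using seven or nine concentrations per inhibitor, averaged from duplicate determinations.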

The subject of assay [2] is Clostridium botulinum. Description: Inhibition of botulinum neurotoxin serotype A light chain metalloprotease at 50 uM. In outline: (§1)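 Percent inhibition of BoNT/A light chain metalloprotease activity was measured at a single inhibitor concentration, by a method described in earlier work, in duplicate.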
In assay [3] the test system is Clostridium botulinum. Nature of the assay: Inhibition of botulinum neurotoxin serotype A light chain metalloprotease at 20 uM. The method, boiled down:
as §1

`COC(=O)CCC(C)[C@H]1CC[C@H]2[C@@H]3[C@H](OC(C)=O)C[C@@H]4C[C@@H](NCCNc5ccnc6cc(Cl)ccc56)CC[C@]4(C)[C@H]3C[C@H](OC(C)=O)[C@]12C` (stereo partly specified) returned a concentration for half-maximal inhibition (IC50) in assay [1] of 17 µM. This compound also yielded an inhibition in the assay on Clostridium botulinum [2] of 80%. For the compound `COC(=O)CCC(C)[C@H]1CC[C@H]2[C@@H]3[C@H](OC(C)=O)C[C@@H]4C[C@H](OC(C)=O)CC[C@]4(C)[C@H]3C[C@H](OC(C)=O)[C@]12C` (stereo partly specified), in the assay with Clostridium botulinum [2], the inhibition came to 0%. The same measure, in the same setting: as for `COC(=O)CCC(C)[C@H]1CC[C@H]2[C@@H]3[C@H](OC(C)=O)C[C@@H]4C[C@H](N)CC[C@]4(C)[C@H]3C[C@H](OC(C)=O)[C@]12C` (stereo partly specified), the figure is 13%. With `COC(=O)CCC(C)[C@H]1CC[C@H]2[C@@H]3[C@H](OC(C)=O)C[C@@H]4C[C@H](OCCNc5ccnc6cc(Cl)ccc56)CC[C@]4(C)[C@H]3CC(OC(C)=O)[C@]12C` (stereo partly specified), the inhibition with Clostridium botulinum [2] worked out at 9%. With `COC(=O)CCC(C)[C@H]1CC[C@H]2[C@@H]3[C@H](OC(C)=O)C[C@@H]4C[C@H](NCCNc5ccnc6cc(Cl)ccc56)CC[C@]4(C)[C@H]3C[C@H](OC(C)=O)[C@]12C` (stereo partly specified), inhibition in assay [1] was half-maximal at 7 µM (IC50). The same compound yielded an inhibition in the assay with Clostridium botulinum [2] of 90%. In the case of `Clc1ccc2c(NCCCN(CCCNc3ccnc4cc(Cl)ccc34)CCCNc3ccnc4cc(Cl)ccc34)ccnc2c1`, in assay [1], 3.2 µM corresponded to half-maximal inhibition (IC50). The compound also had an inhibition in the assay on Clostridium botulinum [3] of 67%. In the assay on Clostridium botulinum [2], `Nc1ccnc2cc(Cl)ccc12` registered an inhibition of 12%. On the same count and under the same terms, as for `COC(=O)CCC(C)[C@H]1CC[C@H]2[C@@H]3[C@H](OC(C)=O)C[C@@H]4C[C@H](OCCNCCNc5ccnc6cc(Cl)ccc56)CC[C@]4(C)[C@H]3CC(OC(C)=O)[C@]12C` (stereo partly specified), the figure is 62%.
